Test results taken from PMC5525105 (ACS Chemical Biology, 2017).
Numbering of substitutions follows the chain as printed. Blank lines part the entries; values can stand above or below the molecule they belong to.

Columns and labels:
GBA L444P mutant = conditions: mice, oral administration; cited from earlier work
GBA = conditions: neutral pH; cited from earlier work
rGBA [1] = target: T1, rGBA (Homo sapiens, UniProt P04062, R534H); experiment: Limited proteolysis of rGBA with trypsin; conditions: for rGBA remaining intact after tryptic digestion: 90 min of incubation with trypsin
T1 sequence (P04062 40-536 R534H): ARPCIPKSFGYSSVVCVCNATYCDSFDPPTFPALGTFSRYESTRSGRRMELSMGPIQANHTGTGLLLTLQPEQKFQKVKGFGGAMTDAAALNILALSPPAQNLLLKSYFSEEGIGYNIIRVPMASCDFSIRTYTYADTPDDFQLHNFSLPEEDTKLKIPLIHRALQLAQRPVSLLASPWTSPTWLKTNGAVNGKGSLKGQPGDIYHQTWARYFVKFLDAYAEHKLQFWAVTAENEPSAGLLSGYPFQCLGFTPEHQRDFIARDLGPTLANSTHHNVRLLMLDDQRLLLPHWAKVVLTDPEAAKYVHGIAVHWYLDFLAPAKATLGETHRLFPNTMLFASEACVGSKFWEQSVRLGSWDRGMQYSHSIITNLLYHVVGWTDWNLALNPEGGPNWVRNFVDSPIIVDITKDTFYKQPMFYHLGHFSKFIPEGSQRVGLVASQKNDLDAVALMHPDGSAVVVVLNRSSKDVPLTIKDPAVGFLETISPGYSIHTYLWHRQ

rGBA [2] = target: T1, rGBA; experiment: Thermal stability of rGBA by tryptophan fluorescence decay; assay type: binding
wild-type and N370S GBA = experiment: In situ treatment of fibroblasts with IFG 1 or fluoro 3 for 12 days; assay type: cell-based, human; conditions: wild-type and homozygous N370S GBA fibroblasts
wild-type GBA = target: T2, wild-type GBA (Homo sapiens, UniProt P04062); experiment: In situ stabilization of GBA in wild-type fibroblasts; assay type: cell-based; conditions: wild-type cells, 100 nM ABP 5 or 100 μM leupeptin, up to 12 days
T2 sequence (P04062 40-536): T1 sequence (P04062 40-536 R534H) with H495R
Outline: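 Confluent wild-type skin fibroblasts were cultured 0–12 days with 100 nM red β-epoxide probe, 100 μM leupeptin, or both, with medium refreshed […]. Lysates were made in pH 6.5 phosphate/Triton with protease inhibitors. Without in situ probe, 10 μg protein was labeled 1 h at 37 °C with 100 nM green probe at pH 5.2. Analysis was SDS-PAGE fluorescence, Coomassie staining and anti-GBA (8E4) western blot, then densitometry.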

rGBA [3] = target: T1, rGBA; experiment: Tryptophan emission fluorescence spectra of rGBA; conditions: λEX 295 nm, pH 7.4, free or in complex with inhibitor
[4] = Thermal unfolding of free rGBA by circular dichroism; assay type: physicochemical; conditions: circular dichroism 222 nm
[5] = Time-dependent decay of rGBA activity at 37 °C; assay type: physicochemical

- rGBA remaining intact after tryptic digestion (rGBA [1]): 50%
- increase of Tm of rGBA (rGBA [2]; pH 5.2, saturating inhibitor concentration): +5.6 °C
Molecule: OC[C@H]1CNC[C@@H](O)[C@@H]1O [IFG 1, isofagomine]
- increase of GBA L444P mutant activity (GBA L444P mutant): up to 5 fold
- increase in thermal stability of GBA (GBA): 8.7 °C
- concentration at which stabilizing effect became evident (wild-type and N370S GBA): greater than 10 μM
- concentration of maximal stabilizing effect (wild-type and N370S GBA; highest concentration tested): 100 µM

- stabilization of GBA (wild-type GBA): about 3 fold
Molecule: CC(=O)N[C@@H](CC(C)C)C(=O)N[C@@H](CC(C)C)C(=O)N[C@H](C=O)CCCNC(=N)N [leupeptin]

- maximum emission of rGBA tryptophan fluorescence (rGBA [3]): 336.5 nm
- rGBA remaining intact after tryptic digestion (rGBA [1]): ~10%
B1: rGBA: purified recombinant glucocerebrosidase (imiglucerase) from Genzyme (protein, UniProt P04062 40-536, looked up, variant R495H)
Lysosomal acid …: T1 sequence (P04062 40-536 R534H)
modifications: imiglucerase
- apparent Tm ([4]; pH 5.2): 61 °C
- apparent Tm ([4]; pH 7.4): 57 °C
- activity of rGBA over time ([5]; pH 5.2, 37 °C): preserved
- half-life of rGBA activity ([5]; pH 7.4, 37 °C, residual activity measured at pH 5.2): 30 min
- sensitivity of rGBA to tryptic digestion over 90 min (rGBA [1]; pH 5.2, trypsin/rGBA 1/10 (w/w)): shows resistance to tryptic digestion
- rGBA degraded by trypsin within 60 min (rGBA [1]; pH 7.4, trypsin/rGBA 1/10 (w/w)): about 40%
- Tm of rGBA (rGBA [2]; pH 5.2, no inhibitor): 55.2 °C
